Assay results reported in ChEMBL document CHEMBL2062465, “Sesquiterpenoids from Incarvillea arguta: absolute configuration and biological evaluation” (J Nat Prod, 2012).
Activity calls are given as the source filed them. The rule behind the calls is not given here. Peptide text beside a SMILES is read from it. * marks the point of attachment. Cbz = O=C(OCc1ccccc1)*

How the values were obtained:
[1] = system: SW480; assay: Cytotoxicity against human SW480 cells after 48 hrs by MTT assay; assay type: functional, cell-based; conditions: SW480, 48 h
Method in brief: (§1)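 MTT viability assay on human tumour lines. Adherent cells were seeded and allowed to attach 12 h before drug addition. Suspension cells were seeded immediately before dosing at (1−2) × 10^5 cells/mL. Cells were exposed to a range of concentrations for 48 h. Cisplatin and taxol were positive controls. IC50 values were calculated from viability.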

[2] = system: HL-60; assay: Cytotoxicity against human HL60 cells after 48 hrs by MTT assay; assay type: functional, cell-based; conditions: HL-60, 48 h; method in brief: as §1
[3] = system: MCF7; assay: Cytotoxicity against human MCF7 cells after 48 hrs by MTT assay; assay type: functional, cell-based; conditions: MCF7, 48 h; method in brief: as §1
[4] = system: SMMC-7721; assay: Cytotoxicity against human SMMC7721 cells after 48 hrs by MTT assay; assay type: functional, cell-based; conditions: SMMC-7721, 48 h; method in brief: as §1
[5] = system: RAW264.7; assay: Cytotoxicity against mouse RAW264.7 cells at 0.04 to 25 uM by MTT assay; assay type: cell-based; conditions: raw264.7, 25 µM
Method in brief: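 Viability of RAW264.7 macrophages was checked by MTT alongside each NO-production experiment, at 0.04, 0.2, 1, 5 and 25 μM.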

[6] = system: RAW264.7; assay: Antiinflammatory activity in mouse RAW264.7 cells assessed as inhibition of LPS-stimulated NO production after 18 hrs by Griess reagent method; assay type: functional, cell-based; conditions: RAW264.7, 18 h
Method in brief: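 NO release measured in LPS-stimulated RAW264.7 macrophages. DMSO wells were included, and MG-132 (proteasome inhibitor) served as positive control. Cell viability was checked by MTT in each experiment. IC50 was derived.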

[7] = system: A549; assay: Induction of intracellular calcium influx in human A549 cells at 10 uM after 12 hrs by fluorescence analysis; assay type: functional, cell-based
Method in brief: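 A549 cells were seeded at 0.5 × 10^4 cells/well and grown 12 h. They were loaded with Fluo-4 AM for 30 min, then washed three times with HBSS. Compounds were tested at 10 μM in Ca2+-containing HBSS. Intracellular calcium was imaged and analysed on an automated cell-based fluorescence-imaging system.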

Row | IC50 [6] | Compound | IC50 [1] | IC50 [2] | IC50 [3] | IC50 [4] | Activity [5] | Activity [7]
1 | 5.7 µM | C=C(CO)[C@@H]1CC(=O)C2=CCC[C@H](C)[C@@]2(C)C1 [ARGUTOSINE B] | 15.6 µM | 15.2 µM | 13.5 µM | 34.1 µM | Non-toxic | 
2 |  | C[C@H]1CCC=C2C(=O)C=C([C@]3(CO)CC[C@@](O)(CO)C4=C3C(=O)C3=CCC[C@H](C)[C@@]3(C)C4)C[C@@]21C [DIINCARVILONE A] | > 40 µM | > 40 µM | > 40 µM | > 40 µM |  | Active
3 |  | C[C@H]1CCC=C2C(=O)C=C([C@]3(CO)CC[C@](O)(CO)C4=C3C(=O)C3=CCC[C@H](C)[C@@]3(C)C4)C[C@@]21C [DIINCARVILONE B] | > 40 µM | > 40 µM | > 40 µM | > 40 µM |  | Active
4 |  | C[C@H]1CCC=C2C(=O)C=C([C@]3(CO)CC[C@@H](CO)C4=C3C(=O)C3=CCC[C@H](C)[C@@]3(C)C4)C[C@@]21C [DIINCARVILONE C] | > 40 µM | > 40 µM | > 40 µM | > 40 µM |  | 
5 |  | C[C@H]1CCC=C2C(=O)C=C([C@]3(CO)CCC(=O)C4=C3C(=O)C3=CCC[C@H](C)[C@@]3(C)C4)C[C@@]21C [DIINCARVILONE D] | > 40 µM | > 40 µM | > 40 µM | > 40 µM |  | Active
6 |  | C[C@H](CO)C1=CC(=O)C2=CCC[C@H](C)[C@@]2(C)C1 [INCARVILONE A] | > 40 µM | > 40 µM | > 40 µM | > 40 µM |  | 
7 | 0.08 µM | CC(C)C[C@@H](C=O)NC(=O)[C@H](CC(C)C)NC(=O)[C@H](CC(C)C)NC(=O)OCc1ccccc1 [MG-132] (Cbz-Leu-Leu-Leu-aldehyde) |  |  |  |  |  | 
